According to ChEMBL document CHEMBL4392884, “Sesquiterpene Lactones from Artemisia argyi: Absolute Configuration and Immunosuppressant Activity” (J Nat Prod, 2019):

System: T-cell
Experiment: Immunosuppressant activity in human T lymphocytes assessed as inhibition of anti-human CD3 and anti-human CD28 monoclonal antibody-induced T lymphocyte proliferation incubated for 72 hrs by FACS analysis
Type: functional, cell-based
How it was run: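 Stimulated human T lymphocytes were exposed to compounds over 0.01−30 μg/mL. Proliferation was read by FACS, with forward and side scatter used to score antiproliferative activity and cytotoxicity together. Three independent experiments were run, expressed as mean ± standard deviation relative to the untreated, stimulated control.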

Point of comparison: `C=C1C(=O)O[C@H]2[C@H]1CC[C@@](C)(O)[C@]13O[C@H]1[C@H]1O[C@@]1(C)[C@H]23` [ARTECANIN], IC50 2.7 µM. Against it:
- COc1cc(-c2cc(=O)c3c(O)c(OC)c(O)cc3o2)ccc1O [JACEOSIDINE] — 2.1-fold higher, 5.8 µM
- C=C1C(=O)O[C@H]([C@@H]2C(=O)C=C[C@]2(C)O)[C@H]1CCC(C)=O (relative stereo) [SECOTANAPARTHOLIDE B] — 2.7-fold lower, 1 µM
- C=C1C(=O)O[C@H]2[C@H]1[C@@H](OC(C)=O)CC(C)=C1C[C@H]3O[C@@]3(C)[C@@H]12 — within 1.5-fold, 1.9 µM
- C=C1C(=O)O[C@@H]2[C@@H]3[C@@]4(C=C[C@@]3(C)[C@@]3(C4)C(=O)O[C@@H]4[C@H]5C(C)=CC(=O)C5=C(C)C[C@H](OC(C)=O)[C@H]43)[C@](C)(O)CC[C@@H]12 — within 1.5-fold, 3.2 µM
- COc1ccc(-c2cc(=O)c3c(O)c(OC)c(O)cc3o2)cc1OC [EUPATILIN] — 4.3-fold higher, 11.7 µM
- C=C1[C@@H](OC(C)=O)C[C@@H](O)[C@]2(C)CCC3=C(COC(C)=O)C(=O)O[C@@H]3[C@@H]12 — 5.1-fold higher, 13.8 µM
- C=C1C(=O)O[C@@H]2[C@H]3C(C)=CC[C@@H](O)[C@]3(C)CC[C@@H]12 [SANTAMARIN] — 7.3-fold higher, 19.6 µM
- C=C1C(=O)O[C@H]2[C@H]1CC[C@@](C)(O)[C@@]13O[C@@H]1[C@@H]1O[C@]1(C)[C@H]23 — within 1.5-fold, 3.7 µM
- C=C1C(=O)O[C@H]([C@H]2C(=O)C=C[C@@]2(C)O)[C@H]1CCC(C)=O (relative stereo) — 2.3-fold lower, 1.2 µM

System: T-cell
Experiment: Toxicity in anti-human CD3 and anti-human CD28 monoclonal antibody-stimulated human T lymphocytes assessed as induction of apoptosis at 3 times antiproliferative IC50 incubated for 48 hrs by annexin V-FITC and propidium iodide staining based FACS analysis

`C=C1C(=O)O[C@H]2[C@H]1[C@@H](OC(C)=O)CC(C)=C1C[C@H]3O[C@@]3(C)[C@@H]12` was tested, and the Activity was “Non-Toxic”.
